Assay: Toxicity liver stage against HepG2, at 10uM
Format: cell-based
Design: test concentration 10 uM, cell line HepG2-A16-CD81EGFP
Conditions: human, HepG2-A16-CD81EGFP cells; read-out: INHIBITION
In short: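 Uninfected HepG2-A16-CD81EGFP cells, 3 × 10^3 per well, 1536-well, plated on prespotted compound at 10 μM final, parasite-free screening media added to match infected plates; puromycin 10 μM positive, DMSO 0.5% negative; run in parallel with 48 h PbLuc assay at 37 °C, 5% CO2; viability by CellTiter-Glo luminescence, normalized to controls.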

Compound | cytotoxicity at 10 µM [%]
CC(C)NC(=O)NC[C@H]1OC[C@@H](NCc2ccccc2F)[C@@H]1O | -1.31
COc1cccc(CN2CC(O)CN(C(=O)C(C)(C)C)CC2=O)c1OC (stereo not given) | -57.6
O=C1NCCCc2c1oc1ccc(O)c(CN3CCOCC3)c21 | 13.3
O=C(Cn1ccc2cc(Br)ccc21)NC[C@@H]1CCCN2CCCC[C@H]12 | 14.5
CC1=Nc2c(c(=O)[nH]n2C(C)C)C(c2ccc3nccnc3c2)S1 (stereo not given) | 7.29
CCO[C@H]1CN(C(=O)c2ccc3c(c2)OCO3)[C@@H]2COC[C@H]12 | -130
CS(=O)(=O)N1CCc2c(nnn2CC2CC2)C1COCC1CC1 (stereo not given) | -3.15
Cc1ccc(N2CCC3(CCN(Cc4csc(C)n4)CC3)CC2)nn1 | 9.43
Cc1ccc(N2CC3(CCN(c4nccs4)C3)C2)nn1 | -5.85
Cc1nnc(SCC(=O)NCc2ccc3c(c2)CCC(=O)N3)n1C | 9.73
CS(=O)(=O)Nc1ccn(Cc2ccc(Cl)cc2)n1 | 6.44
CNc1cncc(C2CCN(C(=O)c3coc(C)n3)CC2)n1 | 0.109
COc1ccc(Oc2nccnc2C2CCN(C(C)=O)CC2)cc1 | -12.4
COc1cnc(C2(O)CCN(C(=O)c3ccccn3)CC2)c(OC)n1 | -8.99
Cc1c[nH]nc1C1CCCCN1C(=O)CCn1nccc1C (stereo not given) | -6.39
O=C(O)C1(Cc2cccc(-c3ccc(F)c(F)c3)c2)CCOCC1 | -2.5
Fc1ccc(CN2CCCC(c3nnc(-c4cnccn4)o3)C2)cc1F (stereo not given) | -8.03
COCCNC(=O)CN(C)C(C)c1nc(C)no1 (stereo not given) | 0.668
N#Cc1cnc(NCc2cccc(C(=O)N3CCCC3)c2)c(Cl)c1 | -0.657
COCCn1nc(C(=O)N2CCN(C)CC2C)ccc1=O (stereo not given) | -0.451
Cc1ccc(CNS(=O)(=O)CCCC#N)cc1F | -9.48
Cc1cnn(C2CN(CCOc3ccccc3C#N)C2)c1 | -8.88

Compound | cytotoxicity at 10 µM [%]
Cc1ncc(C(=O)OCC2CCN(c3ccccc3)C2)s1 (stereo not given) | -16
CCN(CC)C(=O)CCc1nc(-c2cnn3c(C)cc(C)nc23)no1 | -11.5
CCn1nc(C)cc1C(=O)N1CCC(Nc2ccc(C)nn2)CC1 | -4.32
CCC(NC(=O)NCC(=O)Nc1ccc(F)cc1)c1ccncc1 (stereo not given) | -10.9
COc1c(C)cnc(CSc2nnc(NC3CC3)s2)c1C | 10.9
Cc1ccn(-c2ccccc2NCc2scnc2C)n1 | 7.28
N#Cc1ccc(C(=O)NS(=O)(=O)c2ccc(F)c(F)c2)cc1 | -4.11
Cc1ncc2c(n1)CN(C(C(N)=O)c1ccc(F)cc1)CC2 (stereo not given) | -1.01
CC(=O)N(Cc1c(F)cccc1F)C1CCCC1 | -3.63
Cc1cccc(C2(O)CCN(C(=O)c3ccccn3)CC2)c1C | -0.823
CS(=O)(=O)Cc1ccc(Cl)c(NCc2noc(C3CC3)n2)c1 | 6.95
NC(=O)c1cccc(CCNC(=O)N2CCCC2)c1 | -3.88
Cc1cnc(CNS(=O)(=O)CCC2CCCO2)o1 (stereo not given) | 9.84
Cc1ccc(NC(=O)NCC(c2cnn(C)c2)N(C)C)c(C)c1 (stereo not given) | -0.538
CN(Cc1ccc([S+](C)[O-])cc1)c1cncc(Br)c1 (stereo not given) | 11.7
CN1CCN(C(=O)c2ccc3c(c2)[nH]c(=O)n3C2CCCC2)CC1 | -42.2
CCCN(CC(=O)OC)S(=O)(=O)c1cnc2c(c1)c(C)nn2C | -2.61
CC(=O)NCc1ccc(-n2ccnc2C)nc1 | -6.49
CCOCc1ccccc1NC(=O)NC1CCN(C2CCCC2)C1 (stereo not given) | 9.42
CC(C)NC(=O)c1nnn(-c2cccc(C(F)(F)F)c2)c1C1CC1 | -19
CS(=O)(=O)N1CCC(c2nc3ccc(-c4cccc(F)c4)cn3n2)CC1 | 22.6
COCCC1COC2(CCN(C(=O)c3ccsc3)CC2)C1 (stereo not given) | -71.2

Compound | cytotoxicity at 10 µM [%]
CN1C(=O)CC(c2cnn(C)c2)C12CCN(C(=O)c1ccnnc1)CC2 (stereo not given) | -74.4
CCN1CCCn2c(nc(CNC(=O)c3ccsc3)cc2=O)C1 | 1.16
COCCNc1cc(-c2cccc(C(=O)O)c2C)c2cc[nH]c2n1 | -3.85
CNC(=O)C1CCN(c2ncnc3c2CCN(C(=O)C2CC2)C3)C1 (stereo not given) | 1.67
CCN(Cc1nc(COC)no1)C(=O)CCNC(=O)c1ccccc1F | -4.17
CCC(NC(=O)C1CCN(C(C)C)CC1)c1cn2cccnc2n1 (stereo not given) | -6.21
CCc1nccn1CC(=O)N1CCN(C2CCc3ccccc3C2)CC1 (stereo not given) | -119
COc1cc(CNc2nc3c(c(=O)[nH]2)CCNC3)cc(OC)c1OC | 4.72
COCCCN1CC2(CCN(C(=O)c3ncc(F)cc3F)CC2)CC1=O | -3.94
Cc1nn(CC(=O)NCc2cc3n(n2)CCCN(CC(C)C)C3)cc1Cl | 1.95
N[C@@H]1CCN(Cc2cccc(N3CCOCC3)c2)C[C@H]1O | 11.8
CNc1cc(C(=O)N2CCC3(CC2)Nc2ccccc2NC3=O)ccn1 | 3.46
CC1CCCN1Cc1cccc(C(=O)Nc2ccc3c(c2)CCC3=O)c1 (stereo not given) | -30.9
CCOc1ccc2nc(CN3CCC(CN)C3)ccc2c1 (stereo not given) | -7.41
COc1nc2ccn(CCc3cc(O)nc(C)n3)c(=O)c2cc1C#N | 10.9
CCC(C(=O)NCc1csc(N2CCOCC2)n1)n1cccn1 (stereo not given) | -2.88
N[C@H]1CN(S(=O)(=O)c2ccccc2)C[C@@H]1C1CC1 | -14.3
CC(C)Cc1cc(C(=O)NC(C)(C)CN2CCCCCC2)on1 | -4.75
C[C@@H]1CN(C2CCCCC2)CC[C@@]1(O)C1CCOCC1 | -7.58
Cn1ccnc1CN1CCC(CNS(=O)(=O)c2cccnc2)C1 (stereo not given) | 6.03
Cc1cccc(-n2ncc3c2CCCC3NCC(C)(C)CO)c1C (stereo not given) | -1.19
COc1cc(-c2cnnc(NCCCOC(C)C)n2)cc(OC)c1OC | 3.51

Compound | cytotoxicity at 10 µM [%]
COCCn1ccnc1C1CCCN(c2ncnc3c2CCC3)C1 (stereo not given) | 1.66
CC(=O)Nn1ccc2c(nnc3c(-c4ccc(F)cc4)cnn32)c1=O | 1.36
CC(=O)Nn1ccc2c(nnc3c(-c4ccccc4)cnn32)c1=O | 3.06
CCN(Cc1cc(Cl)ccc1OC)Cc1cc(C)nn1C | 6.62
COc1cc(CN(C)C(C)c2ccccn2)cc2c1OCO2 (stereo not given) | 8.97
COCCC1(C(=O)O)CCCN(Cc2cc3c(cc2Cl)OCO3)C1 (stereo not given) | -5.41
Cc1ccccc1CSc1nc(N)cc(N2C[C@H](O)[C@@H](N(C)C)C2)n1 | 17.3
N#CCCn1nc(C(F)(F)F)c2c1CCC2 | -12
Cc1cc2c(=O)n3c(nc2s1)CCN(Cc1ccncc1)CC3 | 10.9
Cc1cccc(C)c1OC1CCN(Cc2ccn(C)c(=O)c2)CC1 | -2.95
CSC(C)C(=O)N(C)CCCc1cc(-c2ccccc2)no1 (stereo not given) | 2.63
CN(C)c1ncccc1CNC(=O)N1CCCC1CN1CCCC1 (stereo not given) | -12.4
CCc1nc(C2CCCN2C(=O)c2cc[nH]n2)no1 (stereo not given) | -15.6
Cc1cnn(CC(C)NCc2ccc(OCC(N)=O)cc2)c1 (stereo not given) | -11.7
Cc1ccccc1NC(=O)N1CCN(Cc2noc(C3CC3)n2)CC1 | -17
CC(NC(=O)NCCCN(C)S(C)(=O)=O)c1ccc(F)cc1 (stereo not given) | -21.9
Fc1ccc(-c2nc(CN3CCOC(Cn4cccn4)C3)co2)cc1 (stereo not given) | -3.78
CN(Cc1cnn(-c2ccccc2)n1)CC1CCCN1c1cccnn1 (stereo not given) | -6.56
CC(=O)Nc1nc(C(=O)N2CCCC(n3nc(C)cc3C)C2)cs1 (stereo not given) | 0.74
Cc1nccn1C1CCCN(C(=O)c2ccc3c(c2)COC3)C1 (stereo not given) | -10.8
COc1ccc(S(=O)(=O)NCc2cccnc2N(C)C)cc1F | 5.8
CC(C)(C)c1nnc(CN2CCN(CC(O)c3ccccc3)CC2)o1 (stereo not given) | -12.8

Compound | cytotoxicity at 10 µM [%]
CCN(CCNC(=O)c1ccccc1OCCOC)C1CC1 | 11.7
CS(=O)(=O)NCC1CCCN(C(=O)c2cc3ccccc3o2)C1 (stereo not given) | -1.82
Cn1ccc(CN2CCC(COC3CCCC3)CC2)cc1=O | -1.68
CN(Cc1ccco1)C[C@H]1OC[C@@H]2CN(c3ncc(F)cn3)CC[C@@H]21 | 21.9
CC1CCN(C(=O)CN2CC(c3nc(C4CC4)no3)C2)CC1 | -6.6
CC(C)c1nn(C)c(Cl)c1CNCc1cccnc1N(C)C | 10.7
CC(C)N1[C@H](Cn2cncn2)C[C@@H]2CN(Cc3cccs3)CC[C@@H]21 | -109
CN(C)C1CC2(CCN(C(=O)C3(C#N)CC3)CC2)c2ccccc21 (stereo not given) | -113
c1cnc(-c2noc(C3CN(Cc4ccc5c(c4)CCO5)C3)n2)cn1 | 1.35
COCc1nn(C(C)C)c2c1CCN(Cc1ccc(C)o1)C2 | 2.32
c1cnc(N2C[C@H]3CCN(Cc4ccncc4)C[C@H]3C2)nc1 | -103
CC1c2ncc(Cn3cccn3)n2CCN1Cc1ccccn1 (stereo not given) | -106
Cn1cc(C[C@H]2[C@H](O)CCN2Cc2ccc(F)cc2)cn1 | -75.9
O=C([C@H]1CCCN1)N1CC2(CCNCC2)c2cc(Cl)ccc21 | 0.286
CN(C)[C@@H]1CCN(C(=O)c2cccn2C)[C@H]1Cc1cnn(C)c1 | -74.6
Fc1cccc(CN2CCOCC3(CCN(C4CCOCC4)C3)C2)c1 (stereo not given) | -0.503
Cc1noc(C)c1C(=O)N1Cc2ncn(C)c2C(COCC2CC2)C1 (stereo not given) | -111
CN(C)C1COC2(CCN(S(=O)(=O)c3ccc(F)cc3)CC2)C1 (stereo not given) | -129
COc1ccccc1-c1ccc(C(=O)N2C[C@@H]3CC[C@H]2CN(C)C3)cc1 | -18.2
COCC(=O)NCC1(COc2cccnc2)C[C@@H](O)[C@@H](O)C1 (stereo not given in full) | 2.52
Cc1cccc(CN2C[C@@H]3CC[C@H]2CN(Cc2[nH]cnc2C)C3)n1 | -3.43
Cc1cnc(CN(C)C(=O)C23CNCC2CNC3)[nH]1 (stereo not given) | -6.46
